Nine compounds from ChEMBL document CHEMBL1127548, “N-benzylnaltrindoles as long-acting delta-opioid receptor antagonists” (J Med Chem, 1994) can be followed below.

In experiment [1] the target is Delta-type opioid receptor (Mus musculus) (UniProt P32300). In words: Antagonist potency was determined using D-Ala2, D-Leu5 enkephalin28 (DADLE) at delta-opioid receptor in mouse vas deferens (MVD); IC50 ratio. Type of experiment: functional. Summed up:
(§1)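 Electrically stimulated tissue: agonists were morphine (μ) and ethylketazocine (κ) in guinea pig ileal longitudinal muscle, and DADLE (δ) in mouse vas deferens. Antagonist at 100 nM was incubated 15 min. IC50 ratio is agonist IC50 with antagonist divided by control IC50 in the same preparation, n ≥ 3, ±SE.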

Experiment [2] deals with Kappa-type opioid receptor (Cavia porcellus) (UniProt P41144). In words: Antagonist potency was determined using ethylketazocine at kappa-opioid receptor in electrically stimulated guinea pig ileal longitudinal muscle (GPI); IC50 ratio. In kind it is functional. Put shortly: as §1
Chain of Kappa-type opioid receptor (Cavia porcellus) (P41144 whole entry): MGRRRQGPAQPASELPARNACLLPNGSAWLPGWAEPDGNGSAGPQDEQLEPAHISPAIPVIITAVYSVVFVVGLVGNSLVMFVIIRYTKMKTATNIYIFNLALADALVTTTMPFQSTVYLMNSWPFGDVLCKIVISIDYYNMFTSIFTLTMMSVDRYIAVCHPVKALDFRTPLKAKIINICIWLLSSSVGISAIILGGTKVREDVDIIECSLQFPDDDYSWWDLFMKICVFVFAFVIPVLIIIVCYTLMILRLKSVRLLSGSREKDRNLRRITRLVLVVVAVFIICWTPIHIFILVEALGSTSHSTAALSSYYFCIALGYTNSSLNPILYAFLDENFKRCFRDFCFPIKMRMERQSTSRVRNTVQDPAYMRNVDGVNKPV
In experiment [3] the target is Opioid receptors; mu & delta (Homo sapiens) (UniProt P41143+P35372). In words: Selectivity ratio is the ratio between delta and mu receptor. In kind it is protein assay. Put shortly:
(§2)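 Selectivity ratio is the DADLE IC50 ratio divided by the morphine (δ/μ) or ethylketazocine (δ/κ) IC50 ratio. These IC50 ratios come from smooth muscle with 100 nM antagonist, 15 min. A value of 1 was used wherever an IC50 ratio was <1.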

The target of experiment [4] is Opioid receptors; delta & kappa (Homo sapiens) (UniProt P41145+P41143). In words: Selectivity ratio is the ratio between delta and kappa receptor. In kind it is protein assay. Put shortly: as §2
Chain of Opioid receptors; delta & kappa (Homo sapiens) (P41143 whole entry, looked up): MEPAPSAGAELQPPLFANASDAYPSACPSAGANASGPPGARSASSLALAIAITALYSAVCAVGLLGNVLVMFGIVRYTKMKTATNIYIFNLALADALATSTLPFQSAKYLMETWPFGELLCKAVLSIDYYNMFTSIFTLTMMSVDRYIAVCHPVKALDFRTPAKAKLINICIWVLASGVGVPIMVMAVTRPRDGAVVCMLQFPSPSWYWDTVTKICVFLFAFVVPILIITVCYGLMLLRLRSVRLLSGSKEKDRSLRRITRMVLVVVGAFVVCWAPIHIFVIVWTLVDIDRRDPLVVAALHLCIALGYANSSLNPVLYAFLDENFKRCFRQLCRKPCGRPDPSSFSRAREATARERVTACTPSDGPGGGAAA
Chain of Opioid receptors; delta & kappa (Homo sapiens) (P41145 whole entry, looked up): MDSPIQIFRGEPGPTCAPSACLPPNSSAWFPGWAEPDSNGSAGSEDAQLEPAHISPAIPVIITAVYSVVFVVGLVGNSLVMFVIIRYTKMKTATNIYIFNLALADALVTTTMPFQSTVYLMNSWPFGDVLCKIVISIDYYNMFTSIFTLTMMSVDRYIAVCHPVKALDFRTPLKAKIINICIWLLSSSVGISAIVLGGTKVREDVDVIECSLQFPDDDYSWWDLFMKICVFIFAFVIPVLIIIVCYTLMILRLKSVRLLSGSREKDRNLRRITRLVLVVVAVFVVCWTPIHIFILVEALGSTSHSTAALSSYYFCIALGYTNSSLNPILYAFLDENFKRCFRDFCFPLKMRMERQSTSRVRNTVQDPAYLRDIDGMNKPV
Experiment [5] addresses Mu-type opioid receptor (Cavia porcellus) (UniProt P97266). In words: Antagonist potency using morphine at mu-opioid receptor in electrically stimulated guinea pig ileal longitudinal muscle (GPI); IC50 ratio. Type of experiment: functional. Summed up:
as §1

The target in experiment [6] is Mu-type opioid receptor (Mus musculus) (UniProt P42866). In words: Antagonist potency was determined using morphine in mu-opioid receptor by icv administration in mouse after 24 hr; ED50 ratio. In kind it is functional, organism-based. Summed up:
(§3)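 Mouse abdominal stretch antinociception assay. Antagonist was given icv at 5 nmol, with agonists tested 24 h later. DSLET and DPDPE were given icv; morphine and U50488 were given sc. ED50 ratio is agonist ED50 with antagonist divided by control ED50, with 95% confidence limits.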

In experiment [7] the target is Delta-type opioid receptor (Mus musculus) (UniProt P32300). In words: Antagonist potency was determined using DPDPE in delta1-opioid receptor by icv administration in mouse after 24 hr; ED50 ratio. In kind it is functional, organism-based. Put shortly:
as §3

Experiment [8] shares this target. In words: Antagonist potency was determined using […] in delta2-opioid receptor by icv administration in mouse after 24 hr; ED50 ratio. Type of experiment: functional, organism-based. Put shortly:
as §3

The target of experiment [9] is Kappa-type opioid receptor (Mus musculus) (UniProt P33534). In words: Antagonist potency was determined using U-50,488 in kappa-opioid receptor by icv administration in mouse after 24 hr; ED50 ratio. In kind it is functional, organism-based. Summed up:
as §3

Chain of Delta-type opioid receptor (Mus musculus) (P32300 whole entry): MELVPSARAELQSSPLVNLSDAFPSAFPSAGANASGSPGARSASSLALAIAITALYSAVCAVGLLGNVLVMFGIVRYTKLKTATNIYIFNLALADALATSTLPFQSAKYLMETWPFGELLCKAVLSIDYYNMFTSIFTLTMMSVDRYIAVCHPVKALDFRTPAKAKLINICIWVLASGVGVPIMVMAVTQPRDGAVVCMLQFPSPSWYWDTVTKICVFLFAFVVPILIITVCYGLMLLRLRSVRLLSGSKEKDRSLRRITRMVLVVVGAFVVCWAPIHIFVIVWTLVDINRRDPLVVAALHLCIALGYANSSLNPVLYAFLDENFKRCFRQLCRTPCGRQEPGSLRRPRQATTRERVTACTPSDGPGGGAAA
Chain of Mu-type opioid receptor (Cavia porcellus) (P97266 whole entry): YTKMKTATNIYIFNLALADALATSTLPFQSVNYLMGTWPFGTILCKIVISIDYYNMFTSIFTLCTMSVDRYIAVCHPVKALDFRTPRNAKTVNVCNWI
Chain of Opioid receptors; mu & delta (Homo sapiens) (P35372 whole entry, looked up): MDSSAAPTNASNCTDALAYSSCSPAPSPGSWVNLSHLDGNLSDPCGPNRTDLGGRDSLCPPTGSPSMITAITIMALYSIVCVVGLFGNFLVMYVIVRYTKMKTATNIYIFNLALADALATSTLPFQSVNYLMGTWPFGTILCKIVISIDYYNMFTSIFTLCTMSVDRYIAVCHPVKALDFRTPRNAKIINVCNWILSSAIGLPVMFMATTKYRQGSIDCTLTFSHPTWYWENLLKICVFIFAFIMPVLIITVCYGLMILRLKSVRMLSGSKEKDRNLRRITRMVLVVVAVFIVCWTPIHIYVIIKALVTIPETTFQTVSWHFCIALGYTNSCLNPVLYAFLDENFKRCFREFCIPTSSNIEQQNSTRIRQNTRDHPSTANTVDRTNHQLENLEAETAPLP
Chain of Opioid receptors; mu & delta (Homo sapiens) (P41143 whole entry, looked up): as the sequence (P41143 whole entry, looked up) above
Chain of Kappa-type opioid receptor (Mus musculus) (P33534 whole entry): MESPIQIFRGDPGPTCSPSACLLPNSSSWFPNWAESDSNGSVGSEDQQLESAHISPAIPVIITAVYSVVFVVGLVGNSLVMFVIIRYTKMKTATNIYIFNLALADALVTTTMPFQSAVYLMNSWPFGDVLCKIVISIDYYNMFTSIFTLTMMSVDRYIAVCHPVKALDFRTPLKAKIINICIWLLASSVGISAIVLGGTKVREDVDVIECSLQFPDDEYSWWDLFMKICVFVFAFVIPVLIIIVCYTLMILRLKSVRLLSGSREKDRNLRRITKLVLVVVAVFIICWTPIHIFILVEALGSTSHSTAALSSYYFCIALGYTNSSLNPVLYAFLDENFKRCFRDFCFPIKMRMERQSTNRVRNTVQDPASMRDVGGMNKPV
Chain of Mu-type opioid receptor (Mus musculus) (P42866 whole entry): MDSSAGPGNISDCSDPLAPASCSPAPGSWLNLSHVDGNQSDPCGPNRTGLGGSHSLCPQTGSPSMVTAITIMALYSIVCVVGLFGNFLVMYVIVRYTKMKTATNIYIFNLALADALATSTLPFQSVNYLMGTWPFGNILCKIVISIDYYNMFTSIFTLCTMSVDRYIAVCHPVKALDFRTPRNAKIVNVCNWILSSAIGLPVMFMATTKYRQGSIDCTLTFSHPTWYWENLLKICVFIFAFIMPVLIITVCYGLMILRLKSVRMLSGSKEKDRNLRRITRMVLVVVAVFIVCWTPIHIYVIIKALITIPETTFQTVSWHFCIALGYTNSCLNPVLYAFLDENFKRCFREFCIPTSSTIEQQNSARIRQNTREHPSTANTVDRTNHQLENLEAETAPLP

Turning to `O=[N+]([O-])c1ccccc1Cn1c2c(c3ccccc31)C[C@@]1(O)[C@H]3Cc4ccc(O)c5c4[C@@]1(CCN3CC1CC1)[C@H]2O5`, the Ratio in experiment [1] turned out to be 31; in experiment [2], 0.8; in [5] it was 2.3. Also, the values for the Selectivity ratio in experiment [3] and in experiment [4] were 13 and 31, respectively.

In the case of `O=[N+]([O-])c1cccc(Cn2c3c(c4ccccc42)C[C@@]2(O)[C@H]4Cc5ccc(O)c6c5[C@@]2(CCN4CC2CC2)[C@H]3O6)c1`, the Ratio in experiment [1] is 112; in experiment [2] it was 0.6; in experiment [5], 0.9. For the same compound, the Selectivity ratio in experiment [3] and in experiment [4] was 112 each time.

As for `Oc1ccc2c3c1O[C@H]1c4[nH]c5ccccc5c4C[C@@]4(O)[C@@H](C2)N(CC2CC2)CC[C@]314`, the Ratio in experiment [1] is 459; in [2] it was 1.3; in experiment [5], 11.2. Also, the Selectivity ratio in experiment [3] amounted to 41; in experiment [4], 353.

As to `O=[N+]([O-])c1ccc(Cn2c3c(c4ccccc42)C[C@@]2(O)[C@H]4Cc5ccc(O)c6c5[C@@]2(CCN4CC2CC2)[C@H]3O6)cc1`, the figures for the Ratio in experiment [1], in experiment [2] and in experiment [5] were 38, 0.4 and 0.5, respectively. The Selectivity ratio in experiment [3] and in [4] was 38 in each case.

With `Oc1ccc2c3c1O[C@H]1c4c(c5ccccc5n4Cc4ccccc4)C[C@@]4(O)[C@@H](C2)N(CC2CC2)CC[C@]314`, the Ratio in [6] is 1.2; in [7], 1.3; in experiment [1] it was 208; in experiment [2] it was 0.4; in experiment [8] it was 10; in experiment [9], 0.77. Further, the Ratio in [5] is 1.6. Besides, the Selectivity ratio is 131 in experiment [3] and 208 in [4].

For `Nc1ccccc1Cn1c2c(c3ccccc31)C[C@@]1(O)[C@H]3Cc4ccc(O)c5c4[C@@]1(CCN3CC1CC1)[C@H]2O5`, the values for the Ratio in experiment [1], in experiment [2] and in experiment [5] were 120, 0.9 and 1, respectively. For the same compound, the Selectivity ratio in experiment [3] and in [4] was 120 each time.

For `Nc1ccc(Cn2c3c(c4ccccc42)C[C@@]2(O)[C@H]4Cc5ccc(O)c6c5[C@@]2(CCN4CC2CC2)[C@H]3O6)cc1`, the Ratio in experiment [6] is 1.1; in [1] it was 288; in experiment [2] it was 1.5; in [8], 5.9; in experiment [9] it was 0.64; in [5] it was 2.7. Moreover, the Selectivity ratio in experiment [3] was determined as 106; in [4], 188.

As to `Oc1ccc2c3c1O[C@H]1c4c(c5ccccc5n4Cc4c(F)c(F)c(F)c(F)c4F)C[C@@]4(O)[C@@H](C2)N(CC2CC2)CC[C@]314`, the values for the Ratio in experiment [1], in [2] and in experiment [5] were 52, 0.7 and 1.4, respectively. Besides, the Selectivity ratio in experiment [3] is 37; in experiment [4], 52.

As for `Nc1cccc(Cn2c3c(c4ccccc42)C[C@@]2(O)[C@H]4Cc5ccc(O)c6c5[C@@]2(CCN4CC2CC2)[C@H]3O6)c1`, the Ratio came to 148 in [1], 1.5 in [2] and 1.3 in [5]. In addition, the Selectivity ratio in [3] worked out at 111; in experiment [4], 100.
